Measured values: ChEMBL document CHEMBL4422637, “Identification of dual role of piperazine-linked phenyl cyclopropyl methanone as positive allosteric modulator of 5-HT2C and negative allosteric modulator of 5-HT2B receptors” (Eur J Med Chem, 2019)
pEC50: −log10 of the molar value. The source made the active and inactive calls. The rule behind the calls is not given here.

Assays:
[1] = molecular target: T1, 5-hydroxytryptamine receptor 2C (Homo sapiens) (UniProt P28335); experiment: Agonist activity at 5HT2C receptor (unknown origin) expressed in HEK293 cells co-expressing NFAT-RE at 10 uM after 6 to 12 hrs by Bright-Glo luciferase reporter gene assay; type: cell-based
T1 sequence (whole entry): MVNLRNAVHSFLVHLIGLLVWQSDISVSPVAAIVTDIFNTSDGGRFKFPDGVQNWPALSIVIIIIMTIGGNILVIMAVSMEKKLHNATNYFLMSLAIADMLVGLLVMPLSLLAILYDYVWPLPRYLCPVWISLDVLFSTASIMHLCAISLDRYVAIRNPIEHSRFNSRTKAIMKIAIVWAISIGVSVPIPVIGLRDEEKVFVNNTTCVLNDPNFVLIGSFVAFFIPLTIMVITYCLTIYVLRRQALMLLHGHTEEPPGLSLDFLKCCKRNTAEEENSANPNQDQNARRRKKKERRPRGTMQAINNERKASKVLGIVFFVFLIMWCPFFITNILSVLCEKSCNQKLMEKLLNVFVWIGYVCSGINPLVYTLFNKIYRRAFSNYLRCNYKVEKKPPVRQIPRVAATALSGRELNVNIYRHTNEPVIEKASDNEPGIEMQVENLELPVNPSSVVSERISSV
In short: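 Primary screen at 5-HT2C in transiently co-transfected HEK293T (receptor plus NFAT-RE luciferase plasmids, 50,000 cells/well). Compounds tested in triplicate at a final 10 µM in HEPES-buffered HBSS pH 7.4 and incubated 6-12 h. Luminescence read within 5 min of Bright-Glo (1 mg/ml final). Signal normalized to the 5-HT maximal response.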

[2] = molecular target: T1, 5-hydroxytryptamine receptor 2C (Homo sapiens); experiment: Positive allosteric modulation of 5HT2C receptor (unknown origin) expressed in HEK293 cells co-expressing NFAT-RE assessed as increase in serotonin-induced reponse at 10 uM after 6 to 12 hrs by Bright-Glo luciferase reporter gene assay relative to serotonin; type: cell-based
In short: (§1)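 Transiently co-transfected HEK293T cells expressing 5-HT2A, 5-HT2B or 5-HT2C with NFAT-RE luciferase, 50,000 cells/well. Test compound added first at 10 µM, 1 µM or 100 nM, in triplicate. A 5-HT concentration-response (10 µM to 0.01 nM) followed, then 6-12 h incubation. Bright-Glo luminescence was fitted by non-linear regression, with Emax normalized to 5-HT alone (100%). n=3-4.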

[3] = system: Rattus norvegicus; experiment: Induction of anorexia in Sprague-Dawley rat assessed as suppression of food intake at 2 pmol, icv measured after 3 to 6 hrs; type: functional, organism-based
In short: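 Adult SD rats (150-200 g) on a 12 h light/dark cycle at 22 °C, cannulated in the right ventricle. Rats were fasted 4 h with free access to water, then dosed i.c.v. with 2 pmol/rat (2 µL) in aCSF vehicle; lorcaserin 2 pmol/rat served as positive control. Weighed pellets were given 10 min later, and remaining food plus spillage was weighed at 3, 6 and 24 h; n=4.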

[4] = molecular target: T2, 5-hydroxytryptamine receptor 2B (Homo sapiens, UniProt P41595); experiment: Positive allosteric modulation of 5HT2B receptor (unknown origin) expressed in HEK293 cells co-expressing NFAT-RE assessed as increase in serotonin-induced reponse at 10 uM after 6 to 12 hrs by Bright-Glo luciferase reporter gene assay; type: cell-based; settings: hek293, 10 µM; in short: as §1
[5] = molecular target: T1, 5-hydroxytryptamine receptor 2C (Homo sapiens); experiment: Positive allosteric modulation of 5HT2C receptor (unknown origin) expressed in HEK293 cells co-expressing NFAT-RE assessed as increase in serotonin-induced reponse at 1 uM after 6 to 12 hrs by Bright-Glo luciferase reporter gene assay relative to serotonin; type: cell-based; in short: as §1
[6] = molecular target: 5HT2A receptor (Homo sapiens, UniProt P28223); experiment: Positive allosteric modulation of 5HT2A receptor (unknown origin) expressed in HEK293 cells co-expressing NFAT-RE assessed as increase in serotonin-induced reponse at 1 uM after 6 to 12 hrs by Bright-Glo luciferase reporter gene assay relative to serotonin; type: cell-based; settings: HEK293 cells expressing 5HT2A receptor and NFAT-RE reporter; in short: as §1
[7] = molecular target: 5HT2B receptor (Homo sapiens, UniProt P41595); experiment: Positive allosteric modulation of 5HT2B receptor (unknown origin) expressed in HEK293 cells co-expressing NFAT-RE assessed as increase in serotonin-induced reponse at 1 uM after 6 to 12 hrs by Bright-Glo luciferase reporter gene assay relative to serotonin; type: cell-based; settings: HEK293 cells expressing 5HT2B receptor and NFAT-RE reporter; in short: as §1
[8] = molecular target: T3, 5-hydroxytryptamine receptor 2A (Homo sapiens, UniProt P28223); experiment: Agonist activity at 5HT2A receptor (unknown origin) expressed in HEK293 cells co-expressing NFAT-RE after 6 to 12 hrs by Bright-Glo luciferase reporter gene assay; type: cell-based
In short: (§2)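 HEK293T cells transiently co-transfected (PEI) with 0.1 µg/well receptor plasmid (5-HT2A, 5-HT2B or 5-HT2C) plus 0.1 µg/well NFAT-RE luciferase reporter, plated 50,000 cells/well 24 h before treatment. Compounds tested in triplicate from 10 µM down to 0.01 nM in HBSS/20 mM HEPES pH 7.4, incubated 6-12 h. Luminescence read within 5 min of Bright-Glo (1 mg/ml final). RLU fitted by non-linear regression; 5-HT Emax set to 100%.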

[9] = molecular target: T2, 5-hydroxytryptamine receptor 2B; experiment: Agonist activity at 5HT2B receptor (unknown origin) expressed in HEK293 cells co-expressing NFAT-RE after 6 to 12 hrs by Bright-Glo luciferase reporter gene assay; type: cell-based; in short: as §2
[10] = molecular target: T1, 5-hydroxytryptamine receptor 2C (Homo sapiens); experiment: Agonist activity at 5HT2C receptor (unknown origin) expressed in HEK293 cells co-expressing NFAT-RE after 6 to 12 hrs by Bright-Glo luciferase reporter gene assay; type: cell-based; in short: as §2
[11] = molecular target: T4, 5-hydroxytryptamine receptor 2C (Homo sapiens, UniProt P28335); experiment: Positive allosteric modulation of 5HT2C receptor (unknown origin) expressed in HEK293 cells co-expressing NFAT-RE assessed as increase in serotonin-induced reponse after 6 to 12 hrs by Bright-Glo luciferase reporter gene assay; type: cell-based; in short: as §1
T4 sequence (P28335 whole entry): T1 sequence (whole entry)

[12] = molecular target: T3, 5-hydroxytryptamine receptor 2A; experiment: Positive allosteric modulation of 5HT2A receptor (unknown origin) expressed in HEK293 cells co-expressing NFAT-RE assessed as increase in serotonin-induced reponse after 6 to 12 hrs by Bright-Glo luciferase reporter gene assay; type: cell-based; in short: as §1
[13] = molecular target: T2, 5-hydroxytryptamine receptor 2B; experiment: Positive allosteric modulation of 5HT2B receptor (unknown origin) expressed in HEK293 cells co-expressing NFAT-RE assessed as increase in serotonin-induced reponse after 6 to 12 hrs by Bright-Glo luciferase reporter gene assay; type: cell-based; in short: as §1

T2 sequence (P41595 whole entry): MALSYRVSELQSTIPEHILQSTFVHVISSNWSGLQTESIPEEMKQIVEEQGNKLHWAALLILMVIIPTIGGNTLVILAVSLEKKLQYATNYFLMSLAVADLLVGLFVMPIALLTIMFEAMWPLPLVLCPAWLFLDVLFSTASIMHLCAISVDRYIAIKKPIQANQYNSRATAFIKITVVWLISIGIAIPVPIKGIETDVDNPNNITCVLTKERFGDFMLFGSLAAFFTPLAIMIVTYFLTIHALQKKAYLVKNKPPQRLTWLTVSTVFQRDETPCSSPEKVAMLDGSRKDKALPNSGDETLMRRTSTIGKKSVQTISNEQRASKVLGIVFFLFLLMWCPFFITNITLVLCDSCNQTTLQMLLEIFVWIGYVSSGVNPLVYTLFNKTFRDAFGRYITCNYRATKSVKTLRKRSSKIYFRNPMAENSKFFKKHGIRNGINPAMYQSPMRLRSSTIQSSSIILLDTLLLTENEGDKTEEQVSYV
T3 sequence (P28223 whole entry): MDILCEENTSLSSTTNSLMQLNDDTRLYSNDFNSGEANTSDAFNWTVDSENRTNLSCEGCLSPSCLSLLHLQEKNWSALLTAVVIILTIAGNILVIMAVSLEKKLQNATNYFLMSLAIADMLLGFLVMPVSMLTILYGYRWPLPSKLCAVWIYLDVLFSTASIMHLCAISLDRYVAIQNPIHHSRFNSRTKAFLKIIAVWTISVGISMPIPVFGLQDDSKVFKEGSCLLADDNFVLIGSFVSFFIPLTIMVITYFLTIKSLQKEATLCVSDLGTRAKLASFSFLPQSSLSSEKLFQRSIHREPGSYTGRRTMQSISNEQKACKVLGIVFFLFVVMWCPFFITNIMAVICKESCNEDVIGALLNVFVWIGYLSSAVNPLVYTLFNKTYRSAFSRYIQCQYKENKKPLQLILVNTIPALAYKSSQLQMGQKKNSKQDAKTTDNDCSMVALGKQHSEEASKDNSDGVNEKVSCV
5HT2B receptor, sequence (P41595 whole entry): as the sequence (P41595 whole entry) above
5HT2A receptor, sequence (P28223 whole entry): as the sequence (P28223 whole entry) above

Compound | Activity [1] | Activity [2] | other results
Cc1nc2ccccc2n1-c1ccc(C(O)C2CC2)cc1 (stereo unspecified) | inactive | inactive | –
C[C@H]1CNCCc2ccc(Cl)cc21 | – | – | Activity [3]: Active
O=C(c1ccc(-n2cnc([N+](=O)[O-])c2)cc1)C1CC1 | inactive | Active | Activity [4]: Active; Emax [5]: 140%; Emax at 1 µM [6]: 100%; Emax at 1 µM [7]: 123%; Activity [8]: Not Active; Activity [9]: Not Active; Activity [10]: inactive; pEC50 [11]: 8.38; pEC50 [12]: 7.34; pEC50 [13]: 8.90
COc1cc(C(=O)OCc2cn(C(c3ccc(OCc4ccccc4)cc3)C3CC3)nn2)cc(OC)c1OC (stereo unspecified) | inactive | – | –
O=C(c1ccc(NCCN2CCN(c3ccc(C(=O)C4CC4)cc3)CC2)cc1)C1CC1 | inactive | – | –
O=C(c1ccc(-n2ccnc2)cc1)C1CC1 | inactive | Active | Activity [4]: Active; Emax [5]: 143%; Emax at 1 µM [6]: 96%; Emax at 1 µM [7]: 119%; Activity [8]: Not Active; Activity [9]: Not Active; Activity [10]: inactive; pEC50 [11]: 8.37; pEC50 [12]: 7.30; pEC50 [13]: 8.90
CC1(C)O[C@@H]2O[C@H]([C@H]3COC(C)(C)O3)[C@@H](OCc3cn(C(c4ccc(OCc5ccccc5)cc4)C4CC4)nn3)[C@H]2O1 (stereo partly specified) | inactive | – | –
Cc1nc2ccccc2n1-c1ccc(C(=O)C2CC2)cc1 | inactive | inactive | –
OC(c1ccc(-n2cnc3c(NCc4ccccc4)ncnc32)cc1)C1CC1 (stereo unspecified) | inactive | inactive | –
O=C(c1ccc(-n2cnc3ccccc32)cc1)C1CC1 | inactive | inactive | –
O=C(c1ccc(Nc2nc3ccc(F)cc3s2)cc1)C1CC1 | inactive | inactive | –
CCOc1ccc2nc(Nc3ccc(C(=O)C4CC4)cc3)sc2c1 | inactive | inactive | –
OC(c1ccc(-n2cnc3ccccc32)cc1)C1CC1 (stereo unspecified) | inactive | inactive | –
O=C(c1ccc(NCCCn2ccnc2)cc1)C1CC1 | – | inactive | –
CCCCCc1cn(C(c2ccc(OCc3ccccc3)cc2)C2CC2)nn1 (stereo unspecified) | inactive | – | –
OC(c1ccc(-n2ccnc2)cc1)C1CC1 (stereo unspecified) | inactive | inactive | –
O=[N+]([O-])c1cn(-c2ccc(C(O)C3CC3)cc2)cn1 (stereo unspecified) | inactive | inactive | –

Compound | Activity [1] | Activity [2] | other results
O=S(=O)(NCc1cn(C(c2ccc(OCc3ccccc3)cc2)C2CC2)nn1)c1ccc(F)cc1 (stereo unspecified) | inactive | – | –
O=C(c1ccc(OCc2ccccc2)cc1)C1CC1 | inactive | – | –
Cc1cccc2sc(Nc3ccc(C(=O)C4CC4)cc3)nc12 | inactive | inactive | –
C=CCN1CCN(c2ccc(C(=O)C3CC3)cc2)CC1 | inactive | inactive | –
O=C(c1ccc(-n2cnc3c(NCc4ccccc4)ncnc32)cc1)C1CC1 | inactive | inactive | –
Nc1ncnc2c1ncn2-c1ccc(C(O)C2CC2)cc1 (stereo unspecified) | inactive | inactive | –
c1ccc(COc2ccc(C(C3CC3)n3cc(-c4ccccc4)nn3)cc2)cc1 (stereo unspecified) | inactive | – | –
O=C(c1ccc(-n2nnc3ccccc32)cc1)C1CC1 | inactive | inactive | –
OCCCCc1cn(C(c2ccc(OCc3ccccc3)cc2)C2CC2)nn1 (stereo unspecified) | inactive | – | –
Nc1ncnc2c1ncn2-c1ccc(C(=O)C2CC2)cc1 | inactive | inactive | –
O=C(c1ccc(Nc2nc3ccccc3s2)cc1)C1CC1 | inactive | inactive | –
OCc1cn(C(c2ccc(OCc3ccccc3)cc2)C2CC2)nn1 (stereo unspecified) | inactive | – | –
O=C(c1ccc(Nc2nc3ccccc3[nH]2)cc1)C1CC1 | inactive | inactive | –
O=C(c1ccc(N2CCN(C(c3ccccc3)c3ccccc3)CC2)cc1)C1CC1 | inactive | inactive | –
Cc1ccc(S(=O)(=O)NCc2cn(C(c3ccc(OCc4ccccc4)cc3)C3CC3)nn2)cc1 (stereo unspecified) | inactive | – | –
Nc1cccc2ncn(-c3ccc(C(=O)C4CC4)cc3)c12 | inactive | inactive | –
O=C(c1ccc(N2CCN(Cc3ccc4c(c3)OCO4)CC2)cc1)C1CC1 | inactive | inactive | –
